Experimental data from different studies.
Each line is one published result; the experiments were not run side by side. Values after ≈ are worked out from the molar mass of the structure shown.

Compound | target or system | test | system | conditions | measurement | result
Cc1nn(-c2ccccc2)c2c1C(c1ccco1)N(C(=O)c1ccncc1)N2 (centres unmarked) | Cryptococcus neoformans | microbial growth | – | clinical isolate | MIC | 2 µg/mL (≈ 5.39 µM)
CC(C)=CCCC(C)=CC=O (mixture of isomers) | Cryptococcus neoformans | microbial killing, broth dilution | – | clinical isolate | MFC | 1600 µg/mL
C=CC(=O)NC1CCN(c2ncc3ncnc(Nc4ccc(Oc5ccc6c(c5)ncn6C)c(C)c4)c3n2)CC1 | LUDLU-1 | cell growth or viability | – | – | EC50 | 6.21 µM
COC1=CC(=O)c2ccccc2C1=O | Nakaseomyces glabratus | microbial growth, broth dilution | ATCC2001 | 24 h | MIC | 25 µg/mL (≈ 133 µM)
C=CCc1ccc(O)c(OC)c1 | Cryptococcus neoformans | microbial killing, broth dilution | – | clinical isolate | MFC | 400 µg/mL (≈ 2440 µM)
COc1ccc2c(C(=O)c3c(F)c(F)c(F)c(F)c3F)c(-c3ccc(OC)c(O)c3)[nH]c2c1 | – | tubulin polymerisation, inhibitor, absorbance | – | – | IC50 | > 20 µM
C=CC(=O)N1CCN(c2nc(=O)n(-c3c(C)ccnc3C(C)C)c3nc(-c4c(O)cccc4F)c(F)cc23)[C@@H](C)C1 | ASPC1 | cell growth or viability, ATP luminescence | – | – | IC50 | > 10 µM
Nc1ccc(/C=C/C(=O)N2CCc3c(oc4c(-c5ccc(F)cc5)cc(-c5ccc(C(=O)N6CCC(F)(F)CC6)nn5)cc34)C2)cn1 | ASPC1 | cell growth or viability, CCK-8 | – | 72 h | IC50 | 0.34 µM
Cc1nn(-c2ccccc2)c2c1C(c1c[nH]c3ccccc13)N(C(=O)c1ccncc1)N2 (centres unmarked) | Cryptococcus neoformans | microbial growth | – | clinical isolate | MIC | 4 µg/mL (≈ 9.51 µM)
C=C(F)C(=O)N1CCN(c2nc(OC[C@@H]3CCCN3C)nc3c2CCN(c2cccc4cccc(Cl)c24)C3)C[C@@H]1CC#N | NCI-H358 | cell growth or viability, ATP luminescence | – | 3D culture | IC50 | 0.00385 µM
Cc1nn(-c2ccccc2)c2c1C(c1ccc([N+](=O)[O-])cc1)N(C(=O)c1ccncc1)N2 (centres unmarked) | Cryptococcus neoformans | microbial growth | – | clinical isolate | MIC | 64 µg/mL (≈ 150 µM)
Cc1c(C(=O)O)ccc2c3n(nc12)[C@@H]1[C@H](C3)N(CC2CC2)[C@@]2(C(=O)Nc3cc(Cl)ccc32)[C@H]1c1cccc(Cl)c1F | SW982 | cell growth or viability, resazurin | – | – | GI50 | 0.00034 µM
COc1ccc(C2c3c(C)nn(-c4ccccc4)c3NN2C(=O)c2ccncc2)cc1 (centres unmarked) | Cryptococcus neoformans | microbial growth | – | clinical isolate | MIC | > 100 µg/mL
CO[C@]12C[C@@H](COC(=O)c3cncc(Br)c3)CN(C)[C@@H]1Cc1cn(C)c3cccc2c13 | CNE-2 | cell growth or viability, MTT | – | 48 h | IC50 | 12.9 µM
